31 compounds from ChEMBL document CHEMBL3045454, “Synthesis and fungicidal activity of aryl carbamic acid-5-aryl-2-furanmethyl ester” (2010) can be followed below.

Structures are written as SMILES.

In assay [1] the test system is Fusarium oxysporum. Nature of the assay: Fungicidal activity Fusarium oxysporum assessed as inhibition of mycelium growth at 50 mg/L at 24 degC measured after 2 days. Conditions: 48 h.
For assay [2], the system named is Corynespora cassiicola. Nature of the assay: Fungicidal activity Corynespora cassiicola assessed as inhibition of mycelium growth at 50 mg/L at 24 degC measured after 2 days. Conditions: 48 h.
Assay [3] has as its system Culex pipiens pallens. Kind of assay: Larvicidal activity against fourth-instar Culex pipiens pallens (mosquito) assessed as mortality at 2000 mg/L measured after 8 days. Conditions: 192 h. In kind it is functional. The procedure, abridged: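 Twenty fourth-instar Culex pipiens pallens larvae are placed in 10 mL of the test solution (acetone/distilled water, final 2000 mg L^-1) and reared for 8 days. Mortality is recorded as percent dead. Acetone serves as blank. Four replicates.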

Assay [4] relates to Plutella xylostella. Nature of the assay: Insecticidal activity against Plutella xylostella (diamondback moth) assessed as mortality at 600 mg/L measured after 72 hr. The assay is classed as functional.
The subject of assay [5] is Corynespora cassiicola. Kind of assay: Fungicidal activity Corynespora cassiicola assessed as inhibition of mycelium growth at 50 mg/L at 24 degC measured after 2 days. The assay is classed as functional. Conditions: 48 h. A digest of the protocol: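 Mycelial growth assay on potato dextrose agar. The compound, as a 50 mg L^-1 DMF solution, is mixed into the PDA and a fungus cake is placed on it. DMF serves as blank. Plates are incubated at 24 ± 0.5 °C for 2 days. Mycelial diameters are measured and the inhibitory rate is calculated from them. Three replicates.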

Assay [6] relates to Botrytis cinerea. Kind of assay: Fungicidal activity Botrytis cinerea assessed as inhibition of mycelium growth at 50 mg/L at 24 degC measured after 2 days. Particulars: 48 h.
Assay [7] deals with Plutella xylostella. Nature of the assay: Insecticidal activity against Plutella xylostella assessed as mortality at 5 mg/L measured after 72 hr. The assay is classed as functional.

As for `O=C(NC(=O)c1c(F)cccc1F)OCc1ccc(-c2ccc(Br)cc2)o1`, the inhibition (usually the relative decrease from the control value, in per cent) at 50 µg/mL in assay [1] was found to be 7.38%; in assay [2], 57.8%; in assay [5], 63.3%; in assay [6], 62.2%. The mortality (commonly the share of the test organisms that died) at 2000 µg/mL in assay [3] is 0%. Besides, in assay [4], the mortality at 600 µg/mL came to 10%.
Turning to `O=C(NC(=O)c1ccccc1Cl)OCc1ccc(-c2ccc(F)cc2)o1`, the inhibition at 50 µg/mL in assay [1] is 4.46%; in assay [2], 38.6%; in assay [5], 60.6%; in assay [6] it was 40.6%. In addition, in assay [3], the mortality at 2000 µg/mL turned out to be 10%. For the same compound, the mortality at 600 µg/mL in assay [4] was 0%.
Take `O=C(NC(=O)c1c(F)cccc1F)OCc1ccc(-c2ccc(Cl)cc2)o1`: the inhibition at 50 µg/mL in assay [1] came to 92.3%; in assay [2], 71.6%; in assay [6], 100%. Besides, in assay [3], the mortality at 2000 µg/mL is 10%. In assay [4], the mortality at 600 µg/mL amounted to 0%.
On to `O=C(NC(=O)c1c(Cl)cccc1Cl)OCc1ccc(-c2ccc(F)cc2F)o1`, for which the inhibition at 50 µg/mL in assay [1] was 15.9%; in assay [2], 16%; in assay [5], 63.3%; in assay [6] it was 27.9%. In assay [3], the mortality at 2000 µg/mL came to 10%. In addition, the mortality at 600 µg/mL in assay [4] is 1%.
On to `O=C(NC(=O)c1ccccc1Cl)OCc1ccc(-c2ccccc2Br)o1`, for which the inhibition at 50 µg/mL is 25.2% in assay [1], 42.5% in assay [2], 67.3% in assay [5] and 54.3% in assay [6]. Further, the mortality at 2000 µg/mL in assay [3] is 0%. Further, the mortality at 600 µg/mL in assay [4] worked out at 0%.
Regarding `O=C(NC(=O)c1c(Cl)cccc1Cl)OCc1ccc(-c2ccccc2F)o1`, the inhibition at 50 µg/mL in assay [1] stood at 1.5%; in assay [2], 36%; in assay [5] it was 70.4%; in assay [6] it was 57.3%. For the same compound, the mortality at 2000 µg/mL in assay [3] came to 0%. For the same compound, in assay [4], the mortality at 600 µg/mL amounted to 10%.
Regarding `N#Cc1c(Cl)c(Cl)c(Cl)c(C#N)c1Cl` [CHLOROTHALONIL], the inhibition at 50 µg/mL in assay [2] stood at 23.3%.
As for `O=C(NC(=O)c1c(F)cccc1F)OCc1ccc(-c2ccccc2Cl)o1`, the inhibition at 50 µg/mL in assay [1] is 41.2%; in assay [2], 43.5%; in assay [5], 36.6%; in assay [6] it was 66.6%. The mortality at 2000 µg/mL in assay [3] was found to be 0%. The mortality at 600 µg/mL in assay [4] was determined as 0%.
For the compound `O=C(NC(=O)c1c(F)cccc1F)OCc1ccc(-c2cccc(F)c2)o1`, the inhibition at 50 µg/mL in assay [1] turned out to be 7.63%; in assay [2] it was 31.5%; in assay [5], 38.4%; in assay [6] it was 60.4%. Moreover, the mortality at 2000 µg/mL in assay [3] was determined as 10%. Further, the mortality at 600 µg/mL in assay [4] came to 0%.
Regarding `O=C(NC(=O)c1c(Cl)cccc1Cl)OCc1ccc(-c2ccccc2Cl)o1`, the inhibition at 50 µg/mL in assay [1] was determined as 35.3%; in assay [2], 34.7%; in assay [5], 83.1%; in assay [6], 41.4%. Besides, in assay [3], the mortality at 2000 µg/mL is 0%. In addition, the mortality at 600 µg/mL in assay [4] was 0%.
With `O=C(NC(=O)c1c(F)cccc1F)OCc1ccc(-c2ccc(F)cc2)o1`, the inhibition at 50 µg/mL was 49.4% in assay [1], 22.1% in assay [2], 56% in assay [5] and 58.5% in assay [6]. The mortality at 2000 µg/mL in assay [3] was 0%. Besides, the mortality at 600 µg/mL in assay [4] came to 10%.
As to `O=C(NC(=O)c1ccccc1Cl)OCc1ccc(-c2ccc(Cl)cc2)o1`, the inhibition at 50 µg/mL amounted to 14.5% in assay [1], 66% in assay [2], 75.5% in assay [5] and 55.1% in assay [6]. In assay [3], the mortality at 2000 µg/mL came out at 10%. Further, the mortality at 600 µg/mL in assay [4] stood at 0%.
With `O=C(NC(=O)c1ccccc1Cl)OCc1ccc(-c2cccc(F)c2)o1`, the inhibition at 50 µg/mL in assay [1] amounted to 14.5%; in assay [2], 37.3%; in assay [5], 53.3%; in assay [6], 48.9%. In assay [3], the mortality at 2000 µg/mL was determined as 10%. Moreover, in assay [4], the mortality at 600 µg/mL stood at 0%.
Regarding `O=C(NC(=O)c1c(Cl)cccc1Cl)OCc1ccc(-c2cccc(Cl)c2)o1`, the inhibition at 50 µg/mL was 14.5% in assay [1], 19% in assay [2], 53.3% in assay [5] and 13% in assay [6]. Further, the mortality at 2000 µg/mL in assay [3] worked out at 10%. For the same compound, in assay [4], the mortality at 600 µg/mL was found to be 10%.
As to `O=C(NC(=O)c1c(F)cccc1F)OCc1ccc(-c2ccccc2F)o1`, the inhibition at 50 µg/mL came to 44.6% in assay [1], 44.5% in assay [2] and 70.4% in assay [6]. The mortality at 2000 µg/mL in assay [3] was 0%. For the same compound, the mortality at 600 µg/mL in assay [4] amounted to 0%.
Turning to `COC(=O)NC(=S)Nc1ccccc1NC(=S)NC(=O)OC` [THIOPHANATE METHYL], the inhibition at 50 µg/mL in assay [1] is 34.2%.
Take `O=C(NC(=O)c1c(Cl)cccc1Cl)OCc1ccc(-c2ccc(Cl)cc2)o1`: the inhibition at 50 µg/mL in assay [1] is 44.6%; in assay [2], 33.3%; in assay [5] it was 67.9%; in assay [6], 48.1%. For the same compound, the mortality at 2000 µg/mL in assay [3] came to 0%. Besides, the mortality at 600 µg/mL in assay [4] was 10%.
Take `O=C(NC(=O)c1c(Cl)cccc1Cl)OCc1ccc(-c2ccc(F)cc2)o1`: the inhibition at 50 µg/mL in assay [1] worked out at 35.3%; in assay [2], 37.3%; in assay [5] it was 72.7%; in assay [6] it was 37.1%. Also, in assay [3], the mortality at 2000 µg/mL turned out to be 0%. In assay [4], the mortality at 600 µg/mL was found to be 0%.
As to `Cc1cc(C)nc(Nc2ccccc2)n1` [PYRIMETHANIL], the inhibition at 50 µg/mL in assay [6] was found to be 48.9%.
Regarding `N#Cc1nn(-c2c(Cl)cc(C(F)(F)F)cc2Cl)c(N)c1[S+]([O-])C(F)(F)F` (stereo unspecified) [FIPRONIL], the mortality at 5 µg/mL in assay [7] came to 100%.
With `CC(C)(C)N(NC(=O)c1ccccc1)C(=O)c1ccccc1` [RH-5849], the mortality at 2000 µg/mL in assay [3] came out at 0%.
In the case of `O=C(NC(=O)c1ccccc1Cl)OCc1ccc(-c2ccccc2F)o1`, the inhibition at 50 µg/mL was 1.5% in assay [1], 26.3% in assay [2], 65.3% in assay [5] and 34.4% in assay [6]. For the same compound, the mortality at 2000 µg/mL in assay [3] is 10%. Also, the mortality at 600 µg/mL in assay [4] was 0%.
In the case of `O=C(NC(=O)c1c(F)cccc1F)OCc1ccc(-c2cccc(Cl)c2)o1`, the inhibition at 50 µg/mL was determined as 45.4% in assay [1], 50.5% in assay [2] and 63.5% in assay [6]. The mortality at 2000 µg/mL in assay [3] came to 10%. In assay [4], the mortality at 600 µg/mL is 0%.
As for `O=C(NC(=O)c1c(Cl)cccc1Cl)OCc1ccc(-c2cccc(F)c2)o1`, the inhibition at 50 µg/mL worked out at 8.82% in assay [1], 12.9% in assay [2], 62% in assay [5] and 32.6% in assay [6]. Moreover, the mortality at 2000 µg/mL in assay [3] was 10%. The mortality at 600 µg/mL in assay [4] stood at 20%.
`O=C(NC(=O)c1c(Cl)cccc1Cl)OCc1ccc(-c2ccccc2Br)o1`: the inhibition at 50 µg/mL in assay [1] was 42.3%; in assay [2], 39.9%; in assay [5] it was 79.2%; in assay [6], 44.8%. Further, the mortality at 2000 µg/mL in assay [3] stood at 0%. Also, the mortality at 600 µg/mL in assay [4] came out at 0%.
Consider `O=C(NC(=O)c1c(Cl)cccc1Cl)OCc1ccc(-c2ccc(Br)cc2)o1`, for which the inhibition at 50 µg/mL is 32.8% in assay [1], 54.4% in assay [2], 64.7% in assay [5] and 52.8% in assay [6]. Moreover, the mortality at 2000 µg/mL in assay [3] came to 10%. In assay [4], the mortality at 600 µg/mL turned out to be 0%.
For the compound `O=C(NC(=O)c1ccccc1Cl)OCc1ccc(-c2ccccc2Cl)o1`, the inhibition at 50 µg/mL in assay [1] was 0%; in assay [2] it was 43.8%; in assay [5] it was 69.8%; in assay [6] it was 25%. In addition, the mortality at 2000 µg/mL in assay [3] was determined as 20%. Also, the mortality at 600 µg/mL in assay [4] is 0%.
With `O=C(NC(=O)c1c(F)cccc1F)OCc1ccc(-c2ccc(F)cc2F)o1`, the inhibition at 50 µg/mL turned out to be 44.6% in assay [1], 42.5% in assay [2] and 64% in assay [6]. Besides, in assay [3], the mortality at 2000 µg/mL stood at 10%. Besides, in assay [4], the mortality at 600 µg/mL worked out at 0%.
The corresponding values for `O=C(NC(=O)c1c(F)cccc1F)OCc1ccc(-c2ccccc2Br)o1` are 42.3%, 52.2%, 54.3%, 20% and 10%.
With `O=C(NC(=O)c1ccccc1Cl)OCc1ccc(-c2ccc(Br)cc2)o1`, the inhibition at 50 µg/mL in assay [1] is 10.2%; in assay [2], 59.9%; in assay [5], 50.2%; in assay [6], 34.4%. In assay [3], the mortality at 2000 µg/mL was found to be 10%. Further, in assay [4], the mortality at 600 µg/mL is 0%.
For the compound `O=C(NC(=O)c1ccccc1Cl)OCc1ccc(-c2cccc(Cl)c2)o1`, the inhibition at 50 µg/mL was -3.03% in assay [1], 24.9% in assay [2], 38.6% in assay [5] and 24.1% in assay [6]. Also, the mortality at 2000 µg/mL in assay [3] was 0%. The mortality at 600 µg/mL in assay [4] was 0%.
